Results from ChEMBL document CHEMBL1146543, “New antimycobacterial and antimalarial 8,9-secokaurane diterpenes from Croton kongensis” (J Nat Prod, 2003).
In brackets after ≈: the same amount, converted by molar mass.

Legend:
KB = assay: Cytotoxicity against human KB cells; type: functional, cell-based
Procedure, shortened: (§1)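 Colorimetric cytotoxicity assay run on Vero, KB and BC cell lines, with ellipticine as the reference compound. The result is reported as IC50.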

[1] = Cytotoxicity against human BC cells; type: functional, cell-based; procedure, shortened: as §1
Vero = assay: Cytotoxicity against african green monkey Vero cells; type: cell-based; details: Chlorocebus sabaeus; procedure, shortened: as §1
[2] = system: Mycobacterium tuberculosis; assay: Antimycobacterial activity against Mycobacterium tuberculosis H37Ra by Microplate Alamar Blue Assay; type: functional
Procedure, shortened: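 Microplate Alamar Blue assay with MIC as the endpoint; isoniazid and kanamycin sulfate were run as reference drugs.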

Plasmodium falciparum = assay: Antimalarial activity against multidrug-resistant Plasmodium falciparum K1 by [3H]hypoxanthine uptake; type: functional, organism-based
Procedure, shortened: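 Parasites kept in continuous in vitro culture (Trager–Jensen method); microculture radioisotope assay with growth read as [3H]-hypoxanthine uptake.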

`Cc1c2ccncc2c(C)c2c1[nH]c1ccccc12` [ELLIPTECINE] showed an IC50 (KB) of 0.2 µg/mL (≈ 0.812 µM), an IC50 [1] of 0.2 µg/mL (≈ 0.812 µM) and an IC50 (Vero) of 0.2 µg/mL (≈ 0.812 µM).
In the case of `NC[C@H]1O[C@H](O[C@H]2[C@H](O)[C@@H](O[C@H]3O[C@H](CO)[C@@H](O)[C@H](N)[C@H]3O)[C@H](N)C[C@@H]2N)[C@H](O)[C@@H](O)[C@@H]1O.O=S(=O)(O)O` [KANAMYCIN SULFATE], the MIC [2] is reported as 2 µg/mL.
`C[C@@H]1CC[C@H]2[C@@H](C)C(=O)O[C@@H]3O[C@@]4(C)CC[C@@H]1[C@]32OO4` [ARTEMISININ] showed an IC50 (Plasmodium falciparum) of 1 ng/mL (≈ 0.00354 µM).
